Test results published in ChEMBL document CHEMBL4190282, “The Conjugated Double Bond of Coniferyl Aldehyde Is Essential for Heat Shock Factor 1 Mediated Cytotoprotection” (J Nat Prod, 2017).
Active and inactive are the calls of the source. The calls are words filed in the database; no cut-off is given here.

Key:
Mus musculus [1] = test: Protection against IR-induced reduction of spleen weight in ICR mouse at 10 mg/kg, ip administered once before and three times after irradiation measured after 9 days; format: functional, organism-based
Summary of the method: (§1)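 Female ICR mice (5–6 weeks) given 4.5 Gy whole-body IR, dosed ip at 10 mg/kg once before and three times after IR; 5 per group, sacrificed day 9. BM cellularity from H&E (hematopoietic cells per 200×200 μm area); peripheral WBC, lymphocytes, neutrophils; Ki67 IHC counted in five fields per femur; relative spleen weight vs control. Means ± SD, Student's t test.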

Mus musculus [2] = test: Protection against IR-induced bone marrow damage in ICR mouse at 10 mg/kg, ip administered once before and three times after 4.5 Gy irradiation measured after 9 days by hematoxylin and eosin staining based assay; format: functional, organism-based; summary of the method: as §1
L132 [3] = test: Cytoprotective activity against paclitaxel-induced PARP cleavage in human L-132 cells at 3 uM pretreated for 1 hr followed by paclitaxel addition measured after 24 hrs by immunoblotting analysis; format: functional, cell-based
Summary of the method: (§2)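 Human embryonic lung L132 cells in RPMI with 10% FBS. 1 h pretreatment at 3 μM, then 0.5 μM paclitaxel or 20 μM cisplatin for 24 h, or 10 Gy 137Cs γ-rays (3.81 Gy/min) for 48 h. Cleaved PARP and caspase-3 immunoblotted (ECL); bands normalized to loading control, fold-change vs negative control, ≥3 independent experiments.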

L132 [4] = test: Cytoprotective activity against cisplatin-induced cell death in human L-132 cells at 3 uM pretreated for 1 hr followed by cisplatin addition measured after 24 hrs by FACS analysis; format: functional, cell-based
Summary of the method: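 L132 cells in RPMI with 10% FBS. 1 h pretreatment at 3 μM, then 0.5 μM paclitaxel or 20 μM cisplatin for 24 h, or 10 Gy γ-rays for 48 h. Cells trypsinized, washed, stained with propidium iodide and analysed by flow cytometry. Means ± SD of ≥3 independent experiments, fold-change vs negative control.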

[5] = target: T1, Heat shock factor protein 1 (Homo sapiens) (UniProt Q00613); test: Activation of HSF1 in human NCI-H460 cells assessed as upregulation of HSP25 protein levels at 10 to 30 uM after 12 hrs by Western blot analysis; format: cell-based
T1 sequence (whole entry): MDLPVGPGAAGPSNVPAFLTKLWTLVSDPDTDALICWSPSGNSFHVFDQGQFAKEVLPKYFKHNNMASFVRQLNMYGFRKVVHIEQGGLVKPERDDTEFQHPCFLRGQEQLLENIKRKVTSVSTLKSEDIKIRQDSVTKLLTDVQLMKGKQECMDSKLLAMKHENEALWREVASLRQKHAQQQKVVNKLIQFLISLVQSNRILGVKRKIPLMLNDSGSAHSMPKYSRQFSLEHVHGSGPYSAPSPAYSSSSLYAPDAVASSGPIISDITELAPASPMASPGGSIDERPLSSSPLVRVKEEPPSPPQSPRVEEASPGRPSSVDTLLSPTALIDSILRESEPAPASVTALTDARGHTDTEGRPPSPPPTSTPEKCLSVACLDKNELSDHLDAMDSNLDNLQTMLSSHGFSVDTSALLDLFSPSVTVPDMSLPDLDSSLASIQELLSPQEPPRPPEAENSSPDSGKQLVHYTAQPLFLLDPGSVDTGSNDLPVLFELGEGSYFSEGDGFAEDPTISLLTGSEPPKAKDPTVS
Summary of the method: (§3)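 NCI-H460 cells treated 12 h at 10 or 30 μM; HSF1, HSP27 and HSP70 detected by Western blot.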

MEF [6] = test: Cytoprotective activity against paclitaxel-induced caspase3 cleavage in HSF1 deficient MEF at 3 uM pretreated for 1 hr followed by paclitaxel addition measured after 24 hrs by immunoblotting analysis; format: functional, cell-based; settings: Mus musculus
Summary of the method: (§4)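 HSF1+/+ or HSF1−/− MEFs in DMEM with heat-inactivated 10% FBS, nonessential amino acids, glutamine, HEPES, 37 °C, 5% CO2. 1 h pretreatment at 3 μM, then 0.5 μM paclitaxel or 20 μM cisplatin for 24 h, or 10 Gy 137Cs γ-rays (3.81 Gy/min) for 48 h. Cleaved PARP and caspase-3 immunoblotted; bands normalized to loading control, fold-change vs negative control, ≥3 independent experiments.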

L132 [7] = test: Cytoprotective activity against IR-induced caspase3 cleavage in human L-132 cells at 3 uM pretreated for 1 hr followed by 10 Gy irradiation measured after 48 hrs by immunoblotting analysis; format: functional, cell-based; summary of the method: as §2
MEF [8] = test: Cytoprotective activity against cisplatin-induced PARP cleavage in HSF1 deficient MEF at 3 uM pretreated for 1 hr followed by cisplatin addition measured after 24 hrs by immunoblotting analysis; format: functional, cell-based; settings: Mus musculus; summary of the method: as §4
L132 [9] = test: Cytoprotective activity against cisplatin-induced PARP cleavage in human L-132 cells at 3 uM pretreated for 1 hr followed by cisplatin addition measured after 24 hrs by immunoblotting analysis; format: functional, cell-based; summary of the method: as §2
L132 [10] = test: Cytotoxicity against human L-132 cells assessed as reduction in cell viability up to 20 uM after 24 hrs by MTT assay; format: cell-based; settings: l132, 24 h
Summary of the method: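 L132 cells treated 24 h at indicated doses up to 20 μM. MTT (5 mg/mL in PBS) 4 h at 37 °C, formazan dissolved in DMSO, absorbance at 540 nm converted to cell number via calibration curve. Celastrol positive control.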

[11] = target: T1, Heat shock factor protein 1 (Homo sapiens); test: Activation of HSF1 in human L132 cells assessed as increase in HSP25 protein levels at 3 uM after 12 hrs by immunoblotting analysis; format: cell-based
Summary of the method: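 L132 cells treated at 3 μM for 12 h, or at various doses for 12 h, or at 3 μM over a time course. Lysates resolved by SDS-PAGE, blotted to nitrocellulose, milk-blocked, primary antibodies 18 h at 4 °C, ECL detection. HSP27, HSP70 and Ser326-phospho-HSF1 bands normalized to loading control; ≥3 independent experiments; celastrol 1 μM positive control.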

Mus musculus [12] = test: Toxicity in ICR mouse at 10 mg/kg, ip measured within 30 days; format: organism-based; settings: in vivo, 720 h
Summary of the method: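 Normal ICR mice given 10 mg/kg ip (DMSO stock diluted in modified PBS); observed for signs of toxicity over 30 days.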

[13] = target: T1, Heat shock factor protein 1 (Homo sapiens); test: Activation of HSF1 in human NCI-H460 cells assessed as upregulation of HSP70 protein levels at 10 to 30 uM after 12 hrs by Western blot analysis; format: cell-based; summary of the method: as §3
MEF [14] = test: Cytoprotective activity against paclitaxel-induced PARP cleavage in HSF1 deficient MEF at 3 uM pretreated for 1 hr followed by paclitaxel addition measured after 24 hrs by immunoblotting analysis; format: functional, cell-based; settings: Mus musculus; summary of the method: as §4
Mus musculus [15] = test: Protection against IR-induced reduction of food and water intake in ICR mouse at 5 to 10 mg/kg, ip administered once before and three times after 7 Gy irradiation measured daily for 30 days; format: functional, organism-based
Summary of the method: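 Female ICR mice (5–6 weeks, 25–30 g) given 7 Gy whole-body IR; dosed ip at 5 or 10 mg/kg once before and three times after IR, DMSO stock diluted in modified PBS. Survival days and radiation sickness signs checked twice daily; 10 mice per group.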

[16] = target: T1, Heat shock factor protein 1 (Homo sapiens); test: Activation of HSF1 in human NCI-H460 cells expressing pGL4-hsp70 construct assessed as upregulation of hsp70 promoter activity at 10 to 30 uM after 12 hrs by luciferase reporter gene assay; format: cell-based
Summary of the method: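 NCI-H460 cells stably carrying hsp25 or hsp70 promoter–luciferase reporters, seeded, treated after 24 h at 10 or 30 μM and harvested 12 h later. Lysate luciferase normalized to β-galactosidase; mean of three independent experiments, fold-change vs negative control.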

| Activity [5] | Activity [11] | Activity [13] | Activity [16] | SMILES | Activity (Mus musculus [1]) | Activity (Mus musculus [2]) | Activity (L132 [3]) | Activity (L132 [4]) | Activity (MEF [6]) | Activity (L132 [7]) | Activity (MEF [8]) | Activity (L132 [9]) | Activity (L132 [10]) | Activity (Mus musculus [12]) | Activity (MEF [14]) | Activity (Mus musculus [15]) |
| --- | --- | --- | --- | --- | --- | --- | --- | --- | --- | --- | --- | --- | --- | --- | --- | --- |
| Active | Active | Active | Active | COc1cc(/C=C/CO)ccc1O [CONIFERYL ALCOHOL] | Active | Active | Active | Active | inactive | Active | inactive | Active | Non-Toxic | Non-Toxic | inactive | Active |
| Active | Active | Active | Active | COc1cc(/C=C/C=O)ccc1O [CONIFERYL ALDEHYDE] | Active | Active | Active | Active | inactive | Active | inactive | Active | Non-Toxic | Non-Toxic | inactive | Active |
